This data set has as its system MS2 coat protein. Kind of data set: apparent Kd, MS2 coat protein; higher = weaker binding; RNA-MaP array; FMN 200 µM where present. Summed up: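 Binding was read on Illumina sequencing-chip clusters where stalled E. coli RNA polymerase had transcribed each design. A titration of SNAP-549-labelled MS2 coat protein began at 0.7 or 1.5 nM and doubled to 3 µM, once without ligand and once with constant ligand, in 100 mM Tris-HCl pH 7.5, 80 mM KCl, 4 mM MgCl2, BSA, DTT, yeast tRNA and Tween-20. The apparent Kd is the median of filtered per-cluster binding-curve fits, based on green signal normalised to red-channel RNA signal and control-cluster median Fmax.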

[1] abbreviates: designed as: ON switch for flavin mononucleotide, no ligand.
Where [2] appears, read: ligand present: flavin mononucleotide, designed as: ON switch for flavin mononucleotide.
[3] abbreviates: designed as: OFF switch for flavin mononucleotide, no ligand.
The mark [4] stands for this setting: ligand present: flavin mononucleotide, designed as: OFF switch for flavin mononucleotide.

By apparent Kd is commonly meant the concentration giving half-maximal binding under the conditions of the assay.

Consider “AUAAAACAUGAGGAUCACCCAUGUCAACAAAGUCGAGGAUAUGGGCAAAUAAAAUAAGAACCAGAAGGCGAAUAAC”, for which the “apparent Kd” value runs as follows: under setting [1], 371 nM; under setting [2], 34.7 nM.
“CACGGUGAUGUAGGAUAUACGCUGGAAUACAGCGUAGAAGGACAUGAGGAUCACCCAUGUAAAGUGUCUCCGAAUAACACCGUG”: the “apparent Kd” value is 33.8 nM under setting [3] and 63.3 nM under setting [4].
“GACCCUAAUGAGAAGGUGUGUAUAAAUUAUAUACAAGGAUAUCGGUCGAGCGUGUUGACAUGAGGAUCACCCAUGUUGAGGGUU”: the “apparent Kd” value worked out at 26.8 nM under setting [1] and 10.4 nM under setting [2].
Consider “AGCCAAGCAGGAUAUGCCCGGGAUAACAUGAGGAUCACCCAUGUGACCGAUUGAUGUCCUGCAGAAGGGCUUGGGA”, for which the “apparent Kd” value reads like this: under setting [3], 15.6 nM; under setting [4], 79.8 nM.
In the case of “GGGUACAUCGGAGGAUAUCAUGUAAAUACAUGAGGAUCACCCAUGUCGAUGGAGACACCGGAGAUUGAGAAGGCCGAUGUACCG”, the “apparent Kd” value under setting [1] was 643 nM and the “apparent Kd” value under setting [2] came out at 23.5 nM.
Regarding “UUAUGUUUUGUAGGAUAUCAUAAGUUAUGUAUUAUAAUUGAAAUUUUGUUAUGAGAAGGACAUUUACAUGAGGAUCACCCAUGU”, the “apparent Kd” value came out at 13.6 nM under setting [3] and 9.96 nM under setting [4].
On to “GGUCGUCACAUUAACAUGAGGAUCACCCAUGUCAAAUAACAUGAGGAUAUGCAUCCUAAUUGGAUGCAGAAGGCAUGGACGACC”, for which the “apparent Kd” value runs as follows: under setting [1], 6.72 nM; under setting [2], 5.39 nM.
For the sequence “CGGUGCUGAGGAUAUACAUGAGGAUCACCCAUGUGUUCUAGCUAGCGUACUGGCAGAUGUAGAAGGCGGUACUG”, the “apparent Kd” value is 18.2 nM under setting [3] and 75.7 nM under setting [4].
On to “UUACCUUAUGAGAAGGCGAUCAUGAAACAUGAUCGAGGAUAUCAUGUAAACAUGAGGAUCACCCAUGUAUGGGUAUUAUGGUAC”, for which the “apparent Kd” value under setting [1] was determined as 86.6 nM and the “apparent Kd” value under setting [2] is 27.8 nM.
With “AAAUAAAGUACCUUGAUAUCCUCACAUGAGGAUCACCCAUGUCAGGAUAUUUGUCCUAAAAGGACAGAGAAGGGACAAGGUAUA”, the “apparent Kd” value runs as follows: under setting [3], 5.82 nM; under setting [4], 6.19 nM.
As to “GGUCGUCACAUUAACAUGAGGAUCACCCAUGUCAAAAGACAUGAGGAUAUGCAUCCUAAUUGGAUGCAGAAGGCAUGGACGACC”, the “apparent Kd” value by setting is: under setting [1], 507 nM; under setting [2], 32.7 nM.
As for “AGAGGUCGCACAGGAUAUCAUACAUGAGGAUCACCCAUGUCAGAAAACAAAUGAGAAGGGUGCGCGUUAAUCGCUUGUGAAGAA”, the “apparent Kd” value was determined as 16.7 nM under setting [1] and 4.8 nM under setting [2].
On to “UUUUUUGUAGUGAGGAUAUCGUUGAGGAUGUGGAUCGAGAAGGCACAUGAGGAUCACCCAUGUUAGAUGUGGUU”, for which the “apparent Kd” value is 262 nM under setting [3] and 295 nM under setting [4].
Taken in the same sequence, the figures for “GCAGACGUGGUGAGGAUAUGCUCUACCUCGGUAGAGCAGAAGGCACAUGAGGAUCACCCAUGUGGCUCCUCAUU” were 15.9 nM and 21 nM.
As for “GUAGCAUACCGAGGAUAUUCCGGGCAUAAAUAAACAUGAGGAUCACCCAUGUGGCGAAAGCCUAGGGAGAAGGCGGAAUGCUAC”, the “apparent Kd” value turned out to be 15.2 nM under setting [1] and 13.6 nM under setting [2].
Turning to “UGAGCAUGAGGAUAUACAAGGCGUGCCGUAGCACGAGGUCUACAUGAGGAUCACCCAUGUAGAAGGCAUGUUCU”, the “apparent Kd” value under setting [3] is 16.8 nM and the “apparent Kd” value under setting [4] amounted to 36.9 nM.
“ACGUUGUCAGGAUAUCGUUAAUUUAGUUGUUUGUAUUAGUUCGAGAAGGGACAUGAGGAUCACCCAUGUUUGCU”: the “apparent Kd” value by setting is: under setting [3], 24.4 nM; under setting [4], 27.1 nM.
Taken in the same sequence, the figures for “GAGUGACAUGAGGAUCACCCAUGUGAGGAUAUCGGACGGACCAAAUUAACAACACCCGCGAGAAGGCACAUCGG” were 163 nM and 123 nM.
Taken in the same sequence, the figures for “UGUUGUUCAGGAUAUGAUGUUUUAUACAUGAGGAUCACCCAUGUGGGUCCUGAUUUGGCGUCAGAAGGGAAUGUUG” were 108 nM and 222 nM.
Consider “AUCAGCUCGUCAGGAUAUACGUCAGUGCGUCAGCAGUGUGGUAAGAUCACAUGAGGAUCACCCAUGUAGAAGGGACGAGCUGAU”, for which the “apparent Kd” value under setting [3] worked out at 161 nM and the “apparent Kd” value under setting [4] was 621 nM.
Take “UGGUACAUGGGAGGAUAUCCUCAAGAGACAUGAGGAUCACCCAUGUAUUAUAUGCCUCUUGGCAUGGAGAAGGCCCAUGUACCU”: the “apparent Kd” value reads like this: under setting [1], 56.2 nM; under setting [2], 55.4 nM.
Turning to “UAAAAGUCAGGAUAUGCGAGAGAUUGAAGUGUGGCAAGGUAGCAGAAGGGACAUGAGGAUCACCCAUGUGUGGC”, the “apparent Kd” value reads like this: under setting [3], 52.4 nM; under setting [4], 115 nM.
For “AACAAACAUGAGGAUCACCCAUGUCAGGAUAUGCACAAACAAACAAACAAACAAGCAAGCAGAAGGGACACAAC”, the “apparent Kd” value by setting is: under setting [3], 21.7 nM; under setting [4], 39.7 nM.
Taken in the same sequence, the figures for “CUAUCGUUGCAGAAGGUUAAAUAAUUUCUCAUCAUGUUUACAUGAGGAUCACCCAUGUAUUUGUUGAAGGAUAUGCAAGUGUUG” were 8.67 nM and 7.92 nM.
As to “UUAUGUUUUGUAGGAUAUCAUUAGUUAUGUAUUAUAAUUGAAAUUUUGAUUUGAGAAGGACAUUUACAUGAGGAUCACCCAUGU”, the “apparent Kd” value was 13.4 nM under setting [3] and 9.92 nM under setting [4].
Turning to “UGAAUGUAGGAGAAGGAGGACUUCAUGAGGAUCACCCAUGUGUUAGGACUUAGGAUAUUUGACGACAUGAGGAUCACCCAUGUG”, the “apparent Kd” value by setting is: under setting [1], 62.5 nM; under setting [2], 55.7 nM.
In the case of “CUAAAUCAUGUAGGAUAUGCGUGGCGAAGCUAUGCAGAAGGACAUGAGGAUCACCCAUGUCUUUCCGUCUGCGUACAGACGGAA”, the “apparent Kd” value reads like this: under setting [3], 28.6 nM; under setting [4], 282 nM.
With “CUGAUGUUAGGAUAUCAGGCGCCCGCCACUGGCAAGGCGCAUGAGAAGGGACAUGAGGAUCACCCAUGUAGUAA”, the “apparent Kd” value under setting [3] was 26.3 nM and the “apparent Kd” value under setting [4] worked out at 55.7 nM.
Taken in the same sequence, the figures for “UUCUCGAUGUAGAAGGCCGCGUCCGGCUCACGCGGAGGAUAUACAUGAGGAUCACCCAUGUGUUUGUGGCUUAUAUGGUACGAA” were 43 nM and 212 nM.
Turning to “AAAAUCUAUUGAGGAUAUUCAUACACUGCAUACGGAGAAGGCAAACAAUCAUGAGGACAUGAGGAUCACCCAUGUUGUGACCAU”, the “apparent Kd” value under setting [1] amounted to 17.6 nM and the “apparent Kd” value under setting [2] is 15.3 nM.
Consider “CUUUUGUGAGGAUAUCAGUAGUAAAAAAAUAAUAUUACUACUGAGAAGGCACAUGAGGAUCACCCAUGUUCCUC”, for which the “apparent Kd” value by setting is: under setting [3], 36 nM; under setting [4], 276 nM.
Taken in the same sequence, the figures for “GACUAGGCAGGAUAUACAUGAGGAUCACCCAUGUGUCUGCGUUAAGCACGUGAAGACGGUAGAAGGGCCUACAC” were 14.4 nM and 18.1 nM.
As to “AUAAAUCAUGUAGGAUAUGCGUGGCGAAGCUAUGCAGAAGGACAUGAGGAUCACCCAUGUCUUUCCGUCUGCGUAUAGACGGAA”, the “apparent Kd” value by setting is: under setting [3], 30.5 nM; under setting [4], 279 nM.
In the case of “GGAGCAACAUGAGGAUCACCCAUGUAGGAUAUCGCUAUUGUAAUCAUGAAACAUGAUUACAAUAGCGAGAAGGACAUAUGCUUU”, the “apparent Kd” value under setting [3] is 9.32 nM and the “apparent Kd” value under setting [4] turned out to be 11.9 nM.
With “GUGUAGUCAGGAUAUACAUAGGAAGAGAAGAGAAGAUAAGCACAUGAGGAUCACCCAUGUAGAAGGGACAGUGU”, the “apparent Kd” value by setting is: under setting [3], 65.1 nM; under setting [4], 70.7 nM.
Take “UCUCGAUGUGUAGGAUAUCUGACCACUAUGACAAGAGAAGGGCACAUGAGGAUCACCCAUGUGGAGGACCACUGGUUCAGAUUA”: the “apparent Kd” value is 40.9 nM under setting [3] and 51 nM under setting [4].
Taken in the same sequence, the figures for “CGUGGUUGGGAGGAUAUGCACGUGAACGCUAUUGUAGAAGGUCCGACAUGAGGAUCACCCAUGUAGGUGUCACG” were 168 nM and 147 nM.
For the sequence “GGCUCGAGGGUCUCCGCGUUCACAUGAGGAUCACCCAUGUAACAGGAUAUCGGGCCAAAGGGCAGCGAGAAGGGUUACUUGGGC”, the “apparent Kd” value under setting [3] is 6.43 nM and the “apparent Kd” value under setting [4] is 14.6 nM.
Turning to “AAAAAGUCAGGAUAUACAUGAGGAUCACCCAUGUAGCAUACGAAAAAGAGUGUGCAGUGUAGAAGGGACAAAAA”, the “apparent Kd” value by setting is: under setting [3], 27.1 nM; under setting [4], 25.7 nM.
Taken in the same sequence, the figures for “AGUCGGAGCAGAGGAUAUUACAUGAGGAUCACCCAUGUGGAAAAACCAAGCUGGAAACAGCAAUGUAAGAAGGCUGCUCCGACA” were 497 nM and 879 nM.
Taken in the same sequence, the figures for “UUAAUUAACAAGAAGGCUUACAUGAGGAUCACCCAUGUUGUACAUGGAUAAAGAGGAUAUUGCUAAUAAUUAUUUUUCUUAAUU” were 92.1 nM and 57.5 nM.
On to “AGAUGGCGAGGAUAUACAUGAGGAUCACCCAUGUGAGAGAAUAAAGUGAGGAAGAAAAGUAGAAGGCGCUGUCA”, for which the “apparent Kd” value is 59.4 nM under setting [3] and 264 nM under setting [4].
Regarding “UUAUAUUUACAAGGAUAUCAAUUAUUUAUACUUCCUACAUGAGGAUCACCCAUGUUUUUAUAUUUUGAGAAGGUGUAAUGUCGG”, the “apparent Kd” value is 38.5 nM under setting [1] and 33.7 nM under setting [2].
With “UGUCGGAGCAGAGGAUAUUACAUGAGGAUCACCCAUGUAUGAACCUAUAGCUGGAAACAGCAAUGUAAGAAGGCUGCUCCGACA”, the “apparent Kd” value is, setting by setting: under setting [3], 23.5 nM; under setting [4], 338 nM.
For “CAGAGGAUGUAAGGAUAUCGUCAGGAAUACUGACGAGAAGGUACAUGAGGAUCACCCAUGUAUAUGAAAGAUAAUAAACCUCUG”, the “apparent Kd” value is, setting by setting: under setting [3], 14.4 nM; under setting [4], 17.2 nM.
For the sequence “AUCUUUAACAUAGGAUAUAGUAUGAAGGUUUAUUUAGAAGGAUGUCACAUGAGGAUCACCCAUGUAUUAGGAUUACCCAUGUAU”, the “apparent Kd” value under setting [3] was found to be 30.1 nM and the “apparent Kd” value under setting [4] was 23.1 nM.
Taken in the same sequence, the figures for “CCAUGGCAUGUAGGAUAUCUCUGACAAAGUCAGAGAGAAGGACAUGAGGAUCACCCAUGUAAACCGAAAGGAACAUAGCCAUGG” were 6.31 nM and 6.26 nM.
Taken in the same sequence, the figures for “ACAUUUAUAUCAGGAUAUACAAUACAAUGAUUAGUAGAAGGGAUUAUUACAUGAGGAUCACCCAUGUCAUGUGUCAUAAUAACC” were 27.6 nM and 24.1 nM.

Source of the values: the EternaBench riboswitch data.
